Experimental findings from ChEMBL document CHEMBL3352024, “A new series of HAPs as anti-HBV agents targeting at capsid assembly” (Bioorg Med Chem Lett, 2014) are described below.

Calls of active or inactive are those of the source. The calls are words filed in the database; no cut-off is given here.

Series [1] in a line: Cytotoxicity against human HepG2.2.15 cells after 48 hrs. To be noted: hepg2 2.2.15, 48 h. In kind it is cell-based. An outline of the steps:
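HepG2.2.15 cells exposed to compounds for 48 h; cell viability then determined as the cytotoxicity read-out.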

In series [2] the test system is hepatitis B virus. Briefly: (§1) Selectivity index, ratio of TC50 for human HepG2.2.15 cells to IC50 for hepatitis B virus infected in human HepG2.2.15 cells. In kind it is toxicity, cell-based. The conditions noted are these: HepG2.2.15 cells, read-out: Selectivity Index.
Series [3] concerns Hepatitis B virus. As to the kind of experiment: Antiviral activity against hepatitis B virus infected in human HepG2.2.15 cells assessed as inhibition of viral replication. In kind it is functional, organism-based. The conditions noted are these: hepg2 2.2.15.
The target of series [4] is Core antigen (Hepatitis B virus) (UniProt Q03732). Briefly: Inhibition of hepatitis B virus capsid assembly after 24 hrs by HPLC analysis. An outline of the steps: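 Cp149 capsid protein is mixed with compound in 2× assembly buffer and incubated 24 h. Reactions are analysed by size-exclusion chromatography on an HPLC with autoinjection, on a column equilibrated in 100 mM HEPES pH 7.5, 300 mM NaCl at 0.6 ml/min. Recovered protein is assigned to void (8.5 min), capsid (9.5 min) and dimer (12.5 min) peaks.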

Series [5] concerns Hepatitis B virus. As to the kind of experiment: Inhibition of hepatitis B virus capsid cp149 assembly assessed as reduction in dimer formation at capsid-compound ratio of 1:2 to 1:4 after 24 hrs by HPLC analysis.
A short description of series [6]: as §1. In kind it is toxicity, cell-based.

Core antigen (Hepatitis B virus), sequence (Q03732 as listed by the source): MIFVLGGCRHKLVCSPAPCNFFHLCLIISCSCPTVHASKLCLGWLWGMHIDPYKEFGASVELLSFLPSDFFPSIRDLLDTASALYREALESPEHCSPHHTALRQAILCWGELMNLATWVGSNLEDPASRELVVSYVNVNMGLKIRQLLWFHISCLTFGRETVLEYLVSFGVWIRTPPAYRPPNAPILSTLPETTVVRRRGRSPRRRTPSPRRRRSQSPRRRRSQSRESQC

On to `CCOC(=O)C1=C(CN2CCOCC2)NC(c2c(F)cc(F)cc2N2CCOCC2)=NC1c1ccc(F)cc1Cl` (stereo not drawn), for which, in series [1], the TC0 worked out at 12.81 µmol and the TC50 came to 55.25 µmol. The selectivity ratio with hepatitis B virus [2] turned out to be 12.7. For the same compound, in the series with Hepatitis B virus [3], the IC50 came to 4.35 µmol.
In series [1], `CCOC(=O)C1=C(CN2CCC(C)CC2)NC(c2c(F)cc(F)cc2F)=NC1c1ccc(F)cc1Cl` (stereo not drawn) gave a TC0 of 4.65 µmol and a TC50 of 32.98 µmol. Also, the IC50 with Hepatitis B virus [3] was 9.56 µmol.
In series [1], `CCOC(=O)C1=C(CN(CCO)CCO)NC(c2c(F)cc(F)cc2F)=NC1c1ccc(F)cc1Cl` (stereo not drawn) showed a TC0 of 13.98 µmol and a TC50 of 54.02 µmol. Also, in the series on hepatitis B virus [2], the selectivity ratio worked out at 8.11. The IC50 with Hepatitis B virus [3] was found to be 6.66 µmol.
In series [1], `CCOC(=O)C1=C(CN2CCN(C)CC2)NC(c2c(F)cc(F)cc2F)=NC1c1ccc(F)cc1Cl` (stereo not drawn) yielded a TC0 of 14.1 µmol and a TC50 of 98.74 µmol. In addition, the selectivity ratio with hepatitis B virus [2] was determined as 13.1. Further, the IC50 in the series on Hepatitis B virus [3] worked out at 7.55 µmol.
Taken in the same sequence, the figures for `CCOC(=O)C1=C(CN2CCCCC2)NC(c2c(F)cc(F)cc2F)=NC1c1ccc(F)cc1Cl` (stereo not drawn) were 14.56 µmol, 25.21 µmol, 2.46 and 10.24 µmol.
Consider `CCCN1CCN(CC2=C(C(=O)OCC)C(c3ccc(F)cc3Cl)N=C(c3c(F)cc(F)cc3F)N2)CC1` (stereo not drawn), for which, in series [1], the TC0 was 4.45 µmol and the TC50 came out at 31.25 µmol.
In series [1], `CCOC(=O)C1=C(CN2CCN(CC)CC2)NC(c2c(F)cc(F)cc2F)=NC1c1ccc(F)cc1Cl` (stereo not drawn) came in with a TC0 of 13.78 µmol and a TC50 of 41.3 µmol. The selectivity ratio with hepatitis B virus [2] turned out to be 6.16. Also, the IC50 with Hepatitis B virus [3] was determined as 6.71 µmol.
With `CCOC(=O)C1=C(CN2CCOCC2)NC(c2c(F)cc(F)cc2F)=NC1c1ccc(F)cc1Cl` (stereo not drawn) [listing 1 of 2 here], the inhibition entry (in series [4]; with Hepatitis B virus [5]) was “Active” each time.
In series [1], `CCOC(=O)C1=C(CN2CCSCC2)NC(c2c(F)cc(F)cc2F)=NC1c1ccc(F)cc1Cl` (stereo not drawn) returned a TC0 of 4.68 µmol and a TC50 of 32.73 µmol.
In series [1], `CCOC(=O)C1=C(CN2CCOCC2)NC(c2c(F)cc(F)cc2F)=NC1c1ccc(F)cc1Cl.Cl` (stereo not drawn) came in with a TC0 of 4.51 µmol and a TC50 of 31.48 µmol. The “Selectivity Index” value in series [6] amounted to 13.37. Besides, in the series with Hepatitis B virus [3], the IC50 stood at 2.35 µmol.
For `CCOC(=O)C1=C(CN2CCCC2)NC(c2c(F)cc(F)cc2F)=NC1c1ccc(F)cc1Cl` (stereo not drawn), in series [1], the TC0 came to 14.96 µmol and the TC50 came to 77.29 µmol.
As for `Nc1ccn([C@@H]2CS[C@H](CO)O2)c(=O)n1` [LAMIVUDINE], in series [1], the TC0 is 0.82 µmol and the TC50 was 5.75 µmol. The IC50 with Hepatitis B virus [3] was 14.17 µmol.
With `CCOC(=O)C1=C(CN2CCN(C(=O)OCC)CC2)NC(c2c(F)cc(F)cc2F)=NC1c1ccc(F)cc1Cl` (stereo not drawn), in series [1], the TC0 is 4.22 µmol and the TC50 worked out at 29.6 µmol.
On to `CCOC(=O)C1=C(CN2CCNC(=O)C2)NC(c2c(F)cc(F)cc2F)=NC1c1ccc(F)cc1Cl` (stereo not drawn), for which, in series [1], the TC0 is 4.7 µmol and the TC50 came to 32.85 µmol. The selectivity ratio in the series on hepatitis B virus [2] turned out to be 5.72. For the same compound, the IC50 with Hepatitis B virus [3] worked out at 5.74 µmol.
In series [1], `CCOC(=O)C1=C(CN2CCOCC2)NC(c2c(F)cc(F)cc2F)=NC1c1ccc(F)cc1Cl` (stereo not drawn) [listing 2 of 2 here] showed a TC0 of 4.83 µmol and a TC50 of 33.75 µmol. Further, the “Selectivity Index” value in series [6] was found to be 3.19. Moreover, the IC50 with Hepatitis B virus [3] came to 10.57 µmol.
